The target in experiment [1] is Kynurenine 3-monooxygenase (Rattus norvegicus) (UniProt O88867). Briefly: Compound was evaluated for ex vivo inhibition of Kynurenine 3-hydroxylase activity in liver of rat after injecting perorally. Format: tissue-based. The method, boiled down: (§1)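 Rats got oral doses in 0.1% Tween-80 suspension (0.5 mL/100 g), five or six doses with four or five animals per dose, and were decapitated 2 h later. Kidney or liver was homogenized in 9 volumes of 0.32 M sucrose/5 mM Tris-HCl pH 7.4 with 0.5 mM PMSF. 25 µL homogenate was assayed by [3H]water release with 2 min incubation.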
Sequence of Kynurenine 3-monooxygenase (Rattus norvegicus) (O88867 whole entry, looked up): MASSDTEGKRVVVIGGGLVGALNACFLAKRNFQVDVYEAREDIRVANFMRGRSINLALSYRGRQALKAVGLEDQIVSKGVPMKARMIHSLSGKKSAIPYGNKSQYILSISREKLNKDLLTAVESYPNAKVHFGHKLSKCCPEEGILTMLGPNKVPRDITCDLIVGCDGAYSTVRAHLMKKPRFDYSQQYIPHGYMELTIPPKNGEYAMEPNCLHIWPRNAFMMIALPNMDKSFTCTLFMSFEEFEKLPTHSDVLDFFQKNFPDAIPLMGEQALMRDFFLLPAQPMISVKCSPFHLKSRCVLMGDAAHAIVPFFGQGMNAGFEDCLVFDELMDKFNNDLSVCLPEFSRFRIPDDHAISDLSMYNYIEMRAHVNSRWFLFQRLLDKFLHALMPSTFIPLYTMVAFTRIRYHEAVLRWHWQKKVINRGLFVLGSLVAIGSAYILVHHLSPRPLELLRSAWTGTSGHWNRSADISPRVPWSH

Experiment [2] concerns the target T1, Kynurenine 3-monooxygenase (Rattus norvegicus, UniProt O88867). As to the kind of experiment: Inhibition of rat kidney Kynurenine 3-hydroxylase. The method, boiled down:
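The enzyme source was a crude mitochondrial fraction from rat kidney. The assay used 0.1 M K-phosphate pH 7.4 with 100 µM L-kynurenine plus 0.1 µCi L-[3-3H]kynurenine, 200 µM NADPH, and an NADPH-regenerating system, with 30 µg protein. Inhibitor was preincubated 15 min at 37 °C, then the reaction ran 10 min at 37 °C. Charcoal removed substrate and 3H2O was counted.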

Experiment [3] has as its target Kynurenine 3-monooxygenase (Rattus norvegicus) (UniProt O88867). Briefly: Compound was evaluated for ex vivo inhibition of Kynurenine 3-hydroxylase activity in kidney of rat after injecting perorally. It is filed as tissue-based. The method, boiled down: as §1
The subject of experiment [4] is Kynurenine 3-monooxygenase (Meriones unguiculatus). As to the kind of experiment: Compound was evaluated for ex vivo inhibition of Kynurenine 3-hydroxylase activity in Liver from Gerbils after injecting perorally. As to conditions: Gerbillinae.
Experiment [5] has the same test system. As to the kind of experiment: Compound was evaluated for ex vivo inhibition of Kynurenine 3-hydroxylase activity in brain from Gerbils after injecting perorally. As to conditions: Gerbillinae.
For experiment [6] the test system is unchanged. As to the kind of experiment: Compound was evaluated for ex vivo inhibition of Kynurenine 3-hydroxylase activity in Kidney from Gerbils after injecting perorally. As to conditions: Gerbillinae.
Experiment [7] deals with T1, Kynurenine 3-monooxygenase. As to the kind of experiment: Inhibitory constant against Kynurenine 3-hydroxylase. The method, boiled down: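 Competitive-inhibition kinetics on rat kidney crude mitochondrial kynurenine 3-hydroxylase. L-[3-3H]kynurenine saturation experiments with NADPH 200 μM plus a glucose 6-phosphate regenerating system, in 0.1 M potassium phosphate pH 7.4 at 37 °C. No preincubation; the enzyme was added to start the reaction. Read-out was tritiated water counted after charcoal removal of substrate. Ki was taken from replots of apparent Km versus inhibitor concentration; three experiments.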

pIC50, pKi: −log10 of the molar value.

T1 sequence (O88867 whole entry): as the sequence (O88867 whole entry, looked up) above

As for `COc1ccc(S(=O)(=O)Nc2nc(-c3cc(C(F)(F)F)ccc3F)cs2)cc1OC`, the ED50 (commonly the dose at which the effect has come halfway, by size or by number of responders) in experiment [1] worked out at 5.3 µmol/kg; in experiment [3] it was 6.6 µmol/kg; in experiment [4], 0.9 µmol/kg; in experiment [5] it was 5.2 µmol/kg; in experiment [6], 1.8 µmol/kg. Besides, the pIC50 (commonly −log10 of the IC50, conventionally taken in molar units) in experiment [2] is 7.41.

Regarding `COc1ccc(-c2csc(NS(=O)(=O)c3ccc(C)cc3)n2)cc1`, in experiment [2], the pIC50 is 6.62.

In turn, `O=C(O)CCC(=O)c1cccc([N+](=O)[O-])c1` showed a pIC50 in experiment [2] of 5.24.

Turning to `COc1ccc(S(=O)(=O)Nc2nc(-c3cccc([N+](=O)[O-])c3)cs2)cc1`, the ED50 was 9 µmol/kg in experiment [1] and 3 µmol/kg in experiment [3]. This compound also showed a pIC50 in experiment [2] of 7.29.

`O=[N+]([O-])c1cccc(-c2csc(NS(=O)(=O)c3ccc(Cl)c(Cl)c3)n2)c1` had a pIC50 in experiment [2] of 6.92.

In experiment [2], `Cc1ccc(S(=O)(=O)Nc2nc(-c3ccc(Cl)cc3)cs2)cc1` gave a pIC50 of 7.25.

For `O=[N+]([O-])c1cccc(-c2cc(-c3nn[nH]n3)no2)c1`, in experiment [2], the pIC50 is 5.94.

As for `Cc1ccc(S(=O)(=O)Nc2nc(-c3cccc([N+](=O)[O-])c3)cs2)cc1`, the figures for the 50% effective dose (ED50) in experiment [1] and in experiment [3] were 33.4 µmol/kg and 13.3 µmol/kg, respectively. In experiment [2], this compound had a pIC50 of 7.32.

For the compound `NC(CC(=O)c1ccc(Cl)c(Cl)c1)C(=O)O` (stereo unspecified), the values for the ED50 in experiment [1] and in experiment [3] were 222 µmol/kg and 25.1 µmol/kg, respectively. This compound also gave a pIC50 in experiment [2] of 6.63. For the same compound, in experiment [7], the pKi (usually −log10 of the Ki, conventionally taken in molar units) was 7.02.

The compound `Cc1ccc(S(=O)(=O)Nc2nc(-c3ccc(O)c(C)c3)cs2)cc1` had a pIC50 in experiment [2] of 6.94.

In experiment [2], `Cc1ccc(S(=O)(=O)Nc2nc(-c3ccc(Cl)c(Cl)c3)cs2)cc1` had a pIC50 of 7.25.

On to `Cc1ccc(S(=O)(=O)Nc2nc(-c3ccccc3)cs2)cc1`, for which the pIC50 in experiment [2] was 6.33.

In experiment [2], `COc1ccc(S(=O)(=O)Nc2nc(-c3cccc([N+](=O)[O-])c3)cs2)cc1OC` showed a pIC50 of 7.43. The same compound had a pKi in experiment [7] of 8.32.

The compound `O=C(O)c1[cH-]c(-c2cccc([N+](=O)[O-])c2)[o+]n1` gave a pIC50 in experiment [2] of 5.57.

As to `CC(C)c1ccc(S(=O)(=O)Nc2nc(-c3cccc([N+](=O)[O-])c3)cs2)cc1`, the pIC50 in experiment [2] was 6.00.

Compound `Nc1ccc(S(=O)(=O)Nc2nc(-c3cccc([N+](=O)[O-])c3)cs2)cc1` had a pIC50 in experiment [2] of 7.40.

For `O=[N+]([O-])c1cccc(-c2csc(NS(=O)(=O)c3ccc(Cl)cc3)n2)c1`, in experiment [2], the pIC50 is 7.08.

The compound `NC(CC(=O)c1cccc([N+](=O)[O-])c1)C(=O)O` (stereo unspecified) showed a pIC50 in experiment [2] of 6.11.

Turning to `O=[N+]([O-])c1cccc(-c2csc(NS(=O)(=O)c3ccccc3)n2)c1`, the negative-log IC50 (pIC50) in experiment [2] was 6.70.

As to `Nc1ccc(S(=O)(=O)Nc2nc(-c3cc(C(F)(F)F)ccc3F)cs2)cc1`, the ED50 in experiment [1] was 4.6 µmol/kg; in experiment [3], 1.1 µmol/kg. Further, the pIC50 in experiment [2] was 7.72.

`Cc1ccc(-c2csc(NS(=O)(=O)c3ccc(C)cc3)n2)cc1` gave a pIC50 in experiment [2] of 7.12.

Values taken from ChEMBL document CHEMBL1130431, “Synthesis and biochemical evaluation of N-(4-phenylthiazol-2-yl)benzenesulfonamides as high-affinity inhibitors of kynurenine 3-hydroxylase” (J Med Chem, 1997).
